Experiment [1] concerns Agrobacterium tumefaciens. Kind of experiment: Antibacterial activity against Agrobacterium tumefaciens No.8 ATCC 11158 by modified broth dilution method. It is filed as functional. In a few lines: (§1)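 MIC read in 96-well plates by a modified broth dilution test; streptomycin sulfate as positive control.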
Experiment [2] can be described thus: Cytotoxicity against human BGC823 cells by MTT assay. The conditions noted are these: BGC-823. For orientation: Tetrazolium assays rely on reduction of a dye to a coloured formazan, in cell work by metabolically active cells.
Another experiment deals with Ralstonia solanacearum. The experiment in a line: Antibacterial activity against Ralstonia solanacearum ATCC 11696 by modified broth dilution method. It is filed as functional.
A short description of experiment [3]: Cytotoxicity against human Bel7402 cells by MTT assay. The following applies: Bel-7402.
The nature of experiment [4]: Cytotoxicity against human HCT8 cells by MTT assay. The conditions noted are these: HCT-8.
Another experiment concerns Pseudomonas. Kind of experiment: Antibacterial activity against Pseudomonas lachrymans ATCC 11921 by modified broth dilution method. The experiment is classed as functional. The essentials: as §1
(In general: Dilution methods test growth across graded concentrations, often in twofold steps.)

The next experiment relates to Pyricularia oryzae. The experiment in a line: Antifungal activity against Magnaporthe oryzae assessed as inhibition of spore germination incubated for 8 hrs. The experiment is classed as functional, organism-based.
Another experiment has as its system Bacillus subtilis. Kind of experiment: Antibacterial activity against Bacillus subtilis ATCC 11562 by modified broth dilution method. It is filed as functional. In a few lines: as §1
A further experiment deals with A549. The experiment in a line: Cytotoxicity against human A549 cells by MTT assay. It is filed as functional, cell-based.
The subject of experiment [5] is Staphylococcus haemolyticus. Kind of experiment: Antibacterial activity against Staphylococcus haemolyticus ATCC 29970 by modified broth dilution method. It is filed as functional. The essentials:
as §1

In another experiment the test system is Xanthomonas vesicatoria. Kind of experiment: Antibacterial activity against Xanthomonas vesicatoria ATCC 11633 by modified broth dilution method. It is filed as functional. In a few lines:
as §1

In a further experiment the test system is A2780. The experiment in a line: Cytotoxicity against human A2780 cells by MTT assay.

Converted amounts (≈) assume the structure as drawn.

In ChEMBL document CHEMBL3352444, “Bioactive spirobisnaphthalenes from the endophytic fungus Berkleasmium sp” (J Nat Prod, 2014) one finds MIC and IC50 data, which are given here for 13 compounds.

Take `Oc1cccc2c1[C@@H](O)[C@H]1O[C@H]1C21Oc2cccc3cccc(c23)O1`: the MIC in experiment [1] stood at 37.5 µg/mL (≈ 112 µM); against Ralstonia solanacearum, 37.5 µg/mL (≈ 112 µM); in the experiment on Pseudomonas, 37.5 µg/mL (≈ 112 µM); with Bacillus subtilis, 25 µg/mL (≈ 74.8 µM); in [5], 25 µg/mL (≈ 74.8 µM); with Xanthomonas vesicatoria it was 37.5 µg/mL (≈ 112 µM). For the same compound, the IC50 in experiment [2] was over 10 µM; in [3] it was over 10 µM; in experiment [4], over 10 µM; with Pyricularia oryzae, 32.3 µg/mL (≈ 96.6 µM); in the experiment on A549, over 10 µM; in the experiment with A2780 it was over 10 µM.
On to `O=C1C=C[C@H](O)[C@@]23O[C@@]12C1(Oc2cccc4cccc(c24)O1)[C@H](O)[C@@H](O)[C@@H]3O`, for which the MIC came out at 200 µg/mL (≈ 520 µM) in [1]; 200 µg/mL (≈ 520 µM) in the experiment on Ralstonia solanacearum; 150 µg/mL (≈ 390 µM) in the experiment with Pseudomonas; 200 µg/mL (≈ 520 µM) in the experiment with Bacillus subtilis; 200 µg/mL (≈ 520 µM) in experiment [5]; 150 µg/mL (≈ 390 µM) with Xanthomonas vesicatoria. Also, the IC50 in [2] is over 10 µM; in experiment [3], over 10 µM; in [4] it was over 10 µM; in the experiment with Pyricularia oryzae it was over 200 µg/mL; with A549 it was over 10 µM; with A2780 it was over 10 µM.
For the compound `O=C1C[C@@H](O)[C@H](O)[C@@]23O[C@@]12C1(Oc2cccc4cccc(c24)O1)[C@@H]1O[C@@H]1[C@@H]3O`, the MIC (in [1]; against Ralstonia solanacearum; in the experiment with Pseudomonas; in the experiment on Bacillus subtilis; in experiment [5]; against Xanthomonas vesicatoria) was 75 µg/mL (≈ 195 µM) throughout. Besides, the IC50 is 3.3 µM in [2]; 3.3 µM in [3]; 1.7 µM in experiment [4]; over 200 µg/mL in the experiment with Pyricularia oryzae; 3.2 µM in the experiment on A549; 5.8 µM in the experiment with A2780.
As to `CO[C@@H]1CC(=O)[C@]23O[C@]2([C@@H](O)[C@H]2O[C@H]2C32Oc3cccc4cccc(c34)O2)[C@H]1O`, the MIC in experiment [1] is 50 µg/mL (≈ 126 µM); in the experiment on Ralstonia solanacearum it was 37.5 µg/mL (≈ 94.1 µM); against Pseudomonas, 37.5 µg/mL (≈ 94.1 µM); with Bacillus subtilis, 37.5 µg/mL (≈ 94.1 µM); in experiment [5] it was 50 µg/mL (≈ 126 µM); against Xanthomonas vesicatoria it was 37.5 µg/mL (≈ 94.1 µM). Further, the IC50 in experiment [2] is over 10 µM; in [3], 6.4 µM; in [4], over 10 µM; with Pyricularia oryzae it was over 200 µg/mL; in the experiment with A549 it was 8.7 µM; in the experiment on A2780, over 10 µM.
For the compound `Oc1ccc(O)c2c1[C@@H](O)[C@H]1O[C@H]1C21Oc2cccc3cccc(c23)O1`, the MIC was 250 µg/mL (≈ 714 µM) in experiment [1]; 250 µg/mL (≈ 714 µM) in the experiment on Ralstonia solanacearum; 200 µg/mL (≈ 571 µM) in the experiment on Pseudomonas; 100 µg/mL (≈ 285 µM) against Bacillus subtilis; 250 µg/mL (≈ 714 µM) in experiment [5]; 200 µg/mL (≈ 571 µM) in the experiment on Xanthomonas vesicatoria. In addition, the IC50 in [2] was over 10 µM; in experiment [3], over 10 µM; in [4] it was over 10 µM; with Pyricularia oryzae, 76.7 µg/mL (≈ 219 µM); in the experiment with A549 it was over 10 µM; in the experiment with A2780 it was over 10 µM.
As for `O=C1C[C@@H](O)C2(Oc3cccc4cccc(c34)O2)c2c(O)ccc(O)c21`, the MIC in experiment [1] amounted to 37.5 µg/mL (≈ 107 µM); in the experiment on Ralstonia solanacearum it was 37.5 µg/mL (≈ 107 µM); against Pseudomonas, 37.5 µg/mL (≈ 107 µM); in the experiment on Bacillus subtilis, 37.5 µg/mL (≈ 107 µM); in experiment [5] it was 50 µg/mL (≈ 143 µM); against Xanthomonas vesicatoria, 50 µg/mL (≈ 143 µM). The IC50 was over 10 µM in experiment [2]; over 10 µM in experiment [3]; over 10 µM in experiment [4]; 64.8 µg/mL (≈ 185 µM) with Pyricularia oryzae; over 10 µM in the experiment on A549; over 10 µM in the experiment on A2780.
Turning to `Oc1ccc(O)c2c1C=C[C@@H](O)C21Oc2cccc3cccc(c23)O1`, the MIC in experiment [1] was 37.5 µg/mL (≈ 112 µM); with Ralstonia solanacearum, 37.5 µg/mL (≈ 112 µM); against Pseudomonas, 25 µg/mL (≈ 74.8 µM); with Bacillus subtilis, 50 µg/mL (≈ 150 µM); in experiment [5], 37.5 µg/mL (≈ 112 µM); against Xanthomonas vesicatoria, 37.5 µg/mL (≈ 112 µM). The IC50 is over 10 µM in experiment [2]; over 10 µM in [3]; over 10 µM in experiment [4]; 35.9 µg/mL (≈ 107 µM) in the experiment with Pyricularia oryzae; over 10 µM in the experiment with A549; over 10 µM in the experiment with A2780.
On to `O=C1C(Cl)=CC2(Oc3cccc4cccc(c34)O2)[C@]23O[C@]12[C@H](O)CCC3=O`, for which the MIC in experiment [1] stood at 25 µg/mL (≈ 65 µM); in the experiment with Ralstonia solanacearum, 25 µg/mL (≈ 65 µM); with Pseudomonas, 25 µg/mL (≈ 65 µM); against Bacillus subtilis, 50 µg/mL (≈ 130 µM); in experiment [5], 25 µg/mL (≈ 65 µM); with Xanthomonas vesicatoria, 25 µg/mL (≈ 65 µM). The IC50 in experiment [2] amounted to 2.6 µM; in [3], 2.5 µM; in experiment [4] it was 4.2 µM; in the experiment with Pyricularia oryzae it was 9.1 µg/mL (≈ 23.7 µM); in the experiment with A549, 1.6 µM; in the experiment on A2780 it was 1.3 µM.
Regarding `O[C@@H]1[C@@H](O)C2(Oc3cccc4cccc(c34)O2)[C@@]23O[C@@]2([C@@H](O)C=C[C@H]3O)[C@H]1O`, the minimal inhibitory concentration (MIC) (in experiment [1]; in the experiment with Ralstonia solanacearum; against Pseudomonas; against Bacillus subtilis; in [5]; with Xanthomonas vesicatoria) was over 250 µg/mL throughout. In addition, the IC50 is over 10 µM in [2]; over 10 µM in experiment [3]; over 10 µM in experiment [4]; over 200 µg/mL in the experiment with Pyricularia oryzae; over 10 µM in the experiment with A549; over 10 µM in the experiment on A2780.
`O[C@@H]1[C@@H](O)C2(Oc3cccc4cccc(c34)O2)[C@@]23O[C@@]2([C@@H](O)CC[C@H]3O)[C@H]1O`: the MIC (in [1]; against Ralstonia solanacearum; against Pseudomonas; in the experiment on Bacillus subtilis; in [5]; with Xanthomonas vesicatoria) was over 250 µg/mL each time. Further, the IC50 in experiment [2] is over 10 µM; in [3], over 10 µM; in [4], over 10 µM; in the experiment on Pyricularia oryzae it was over 200 µg/mL; in the experiment with A549 it was over 10 µM; in the experiment with A2780, over 10 µM.
For the compound `O=C1C=C[C@H](O)[C@@]23O[C@@]12C1(Oc2cccc4cccc(c24)O1)[C@@H]1O[C@@H]1[C@@H]3O`, the MIC (in experiment [1]; in the experiment on Ralstonia solanacearum; against Pseudomonas; against Bacillus subtilis; in experiment [5]; with Xanthomonas vesicatoria) was 50 µg/mL (≈ 136 µM) throughout. The IC50 in experiment [2] was over 10 µM; in [3], 5.1 µM; in experiment [4], over 10 µM; with Pyricularia oryzae it was 105 µg/mL (≈ 287 µM); in the experiment with A549, 8.8 µM; in the experiment with A2780 it was over 10 µM.
Turning to `COC(=O)Nc1nc2ccccc2[nH]1` [CARBENDAZIM], the IC50 with Pyricularia oryzae is 6.3 µg/mL (≈ 33 µM).
In the case of `CN[C@@H]1[C@H](O[C@H]2[C@H](O[C@H]3[C@H](O)[C@@H](O)[C@H](N=C(N)N)[C@@H](O)[C@@H]3N=C(N)N)O[C@@H](C)[C@]2(O)C=O)O[C@@H](CO)[C@H](O)[C@H]1O.CN[C@@H]1[C@H](O[C@H]2[C@H](O[C@H]3[C@H](O)[C@@H](O)[C@H](N=C(N)N)[C@@H](O)[C@@H]3N=C(N)N)O[C@@H](C)[C@]2(O)C=O)O[C@@H](CO)[C@H](O)[C@H]1O.O=S(=O)(O)O.O=S(=O)(O)O.O=S(=O)(O)O` [STREPTOMYCIN SULFATE], the MIC in experiment [1] was 5 µg/mL; against Ralstonia solanacearum, 5 µg/mL; in the experiment on Pseudomonas, 7.5 µg/mL; in the experiment on Bacillus subtilis it was 5 µg/mL; in experiment [5], 5 µg/mL; in the experiment on Xanthomonas vesicatoria it was 10 µg/mL.

In general, MIC refers to the smallest concentration in the dilution series that meets the test's criterion for growth inhibition. Lower therefore signals a more susceptible organism. The term IC50 denotes the point on the concentration scale where inhibition reaches its midpoint.
